Bioassay records as filed in PubChem BioAssay.
PPC-1+TRAIL kill: compounds killing PPC-1 cancer cells with TRAIL present, primary screen, TRAIL potentiator project, ATPLite luminescence, uHTS; PPC-1 cells + TRAIL, ATPLite viability luminescence; AID 1443, 2008; actives 0.41% (n = 220,000); cell killing (% activity), % at 4 µM or 5 µM;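 active = cell killing above 50% in the first pass at 4 µM, then a duplicate retest at 5 µM averaging 50% or more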;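 also: plate controls were cells with TRAIL plus DMSO for no effect and medium-only wells lacking cells for full effect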
C8 TRAIL sens: viability loss with TRAIL in NB7+C8 cells, primary screen, TRAIL sensitizer project, cell-based, ATPlite luminescence. inhibition (viability loss, TRAIL sensitization), % at 10 µM. actives 1% (n = 360,000). AID 624354, 2012;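 active = compounds causing at least 50% loss of cell viability in the single-dose screen, relative to plate controls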
NF-kB expr up: activators of NF-kB expression in neurons, primary screen, cell-based, HTS. human neuronal cells, NF-kB reporter expression; stronger effect = higher value. fold change at 12.5 µM. actives 1.6% (n = 190,000); in the data active = fold change above about 3.3
FLuc inh counter: firefly luciferase enzyme inhibitors, primary screen, artefact control for luciferase-based inhibitor screens, biochemical, luminescence, ATPLite | Luciferin 4-monooxygenase (Photinus pyralis), P08659 | 10 min | inhibition, % at 10 µM | actives 1.5% (n = 200,000);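 active = inhibition above about 50% when tested at 10 µM, limit read from the data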
Target sequence (P08659 whole entry, looked up): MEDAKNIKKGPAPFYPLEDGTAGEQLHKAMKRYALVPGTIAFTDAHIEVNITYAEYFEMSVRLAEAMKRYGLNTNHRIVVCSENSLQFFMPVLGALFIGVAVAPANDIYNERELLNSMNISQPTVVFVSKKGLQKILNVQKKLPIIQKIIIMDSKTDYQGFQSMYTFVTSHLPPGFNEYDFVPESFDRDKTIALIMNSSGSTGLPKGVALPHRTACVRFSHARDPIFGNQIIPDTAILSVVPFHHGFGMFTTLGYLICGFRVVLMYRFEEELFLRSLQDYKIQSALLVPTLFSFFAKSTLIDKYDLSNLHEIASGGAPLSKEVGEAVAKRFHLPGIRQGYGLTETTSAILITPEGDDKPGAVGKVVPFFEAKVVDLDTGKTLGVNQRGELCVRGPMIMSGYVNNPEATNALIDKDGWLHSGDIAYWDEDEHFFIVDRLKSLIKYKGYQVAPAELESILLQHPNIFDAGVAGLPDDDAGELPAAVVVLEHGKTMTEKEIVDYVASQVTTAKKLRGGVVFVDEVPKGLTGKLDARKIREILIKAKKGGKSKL
APP 5'UTR act: activators of APP 5'UTR luciferase reporter, primary screen, SH-SY5Y cells; SH-SY5Y APP 5'UTR luciferase reporter, luminescence; zero percent = DMSO vehicle wells; activation, % at 2 µM; actives 1% (n = 190,000);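 active = activation above a set limit, based on mean plus 3 SD of controls, cut at about 140% in these data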
FLuc act counter: FLuc activators, initial screening, artefact control for FLuc-dependent activation tests, biochemical, ATPlite luminescence; Luciferin 4-monooxygenase (Photinus pyralis), P08659; ATPlite luciferase biochemical, 10 min; 0 = ATP-free wells, 1 = DMSO control; activation factor at 10 µM; 200,000 tested, under 10 active;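 active = luciferase activation factor, scaled between plate controls, of at least 2 with compound at 10 µM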
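System: cell-free luciferase reagent; medium: PBS as buffer for the ATP substrate; doses: test compounds dosed from 2 mM stocks in 100% DMSO; incubation: 10 min, room temperature; measured by: luminescence from luciferase reaction; read-out: luciferase activation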
An asterisk follows results filed as active. In the library only some 2.2% were active in any assay of this set; here they are far more common.

Screening Cc1ccc(C(=O)/C=C/c2ccc(Br)cc2)o1 returned PPC-1+TRAIL kill 4, C8 TRAIL sens 20, NF-kB expr up 2.1, FLuc inh counter 35, APP 5'UTR act 8 and FLuc act counter 0.7.
`Cc1ccc(-c2cc3nc(-c4ccccc4)cc(N)n3n2)cc1` gave PPC-1+TRAIL kill 13, C8 TRAIL sens -1, NF-kB expr up 1.5, FLuc inh counter 13, APP 5'UTR act 30 and FLuc act counter 0.9.
For CCc1c(C)[nH]c2c(C)cccc2c1=O the results were PPC-1+TRAIL kill 3, C8 TRAIL sens 52*, NF-kB expr up 0.93, FLuc inh counter 0, APP 5'UTR act -14 and FLuc act counter 1.
Screening CC1(c2ccccc2)NC(=S)N2C1NC(=S)N2c1ccccc1 (stereo unspecified) returned PPC-1+TRAIL kill -4, C8 TRAIL sens -7, NF-kB expr up 1.5, FLuc inh counter -4, APP 5'UTR act 1 and FLuc act counter 1.
CC(C)Cc1nnc(NC(=O)c2cc3c(s2)CCC3)s1 was read as PPC-1+TRAIL kill 14 and C8 TRAIL sens 7.
For Cc1cc(/C=C2/SC(=O)N(CC(=O)N3CCOCC3)C2=O)c(C)n1-c1ccccc1F the results were PPC-1+TRAIL kill 53*, C8 TRAIL sens 3, NF-kB expr up 2.9, FLuc inh counter 87*, APP 5'UTR act 71 and FLuc act counter 0.1.
Screening COc1ccc(OC(=O)N2C/C(=C/c3ccccc3)C(=O)/C(=C\c3ccccc3)C2)cc1 returned C8 TRAIL sens 52*.
Screening O=C(NC(=S)Nc1ccc2c(c1)OCCO2)c1cccc2ccccc12 returned PPC-1+TRAIL kill -7, C8 TRAIL sens 1, NF-kB expr up 1.6, FLuc inh counter -1, APP 5'UTR act 12 and FLuc act counter 1.
`CCC(C(=O)Nc1ccc(S(=O)(=O)N2CCN(C)CC2)cc1)c1ccccc1` (stereo unspecified) gave C8 TRAIL sens -15.
`O=C(CN1CCN(Cc2ccccc2F)CC1)Nc1ccccc1Cl` gave C8 TRAIL sens 1.
Cc1ccc(CSc2ccc(-c3ccco3)nn2)cc1 was read as PPC-1+TRAIL kill 31, C8 TRAIL sens 40, NF-kB expr up 3.3*, FLuc inh counter 55*, APP 5'UTR act 71 and FLuc act counter 0.4.
For O=C(NCCCOc1ccc([N+](=O)[O-])cc1Cl)OCc1ccccc1 the results were C8 TRAIL sens -8.
For CC(=O)NS(=O)(=O)c1ccc(NC(=O)CSc2ccccc2)cc1 the results were PPC-1+TRAIL kill 5 and C8 TRAIL sens -8.
For Cc1ccc(OCC(=O)NC(=S)Nc2ccccn2)c(Br)c1 the results were C8 TRAIL sens 84*.
`O=C(Oc1ccc(F)cc1C(=O)/C=C/c1cccs1)c1cccc([N+](=O)[O-])c1` gave PPC-1+TRAIL kill -2, C8 TRAIL sens -2, NF-kB expr up 4.5*, FLuc inh counter -5, APP 5'UTR act -43 and FLuc act counter 1.
Screening Cc1ccc(C(=O)Nc2ccc3ccccc3n2)cc1 returned C8 TRAIL sens 50*.
Screening CCOC(=O)Cc1cc(=O)n2[nH]c(-c3ccc(Cl)cc3)cc2n1 returned PPC-1+TRAIL kill 17, C8 TRAIL sens 10, NF-kB expr up 1.6, FLuc inh counter 57*, APP 5'UTR act 6 and FLuc act counter 0.4.
For Cc1cc2c(N=NC(=O)C3CC3c3ccccc3)c(O)[nH]c2cc1Br (stereo unspecified) the results were PPC-1+TRAIL kill 10, C8 TRAIL sens -2, NF-kB expr up 0.98, FLuc inh counter -12, APP 5'UTR act 3 and FLuc act counter 1.1.
Screening O=C(Nc1ccccc1)Nc1ccc2ocnc2c1 returned PPC-1+TRAIL kill 32, C8 TRAIL sens 25, NF-kB expr up 2.1, FLuc inh counter 61*, APP 5'UTR act 41 and FLuc act counter 0.4.
For Cc1ccc(C(=O)Nc2ccc3c(c2)CCC3)o1 the results were PPC-1+TRAIL kill 47, C8 TRAIL sens 33, NF-kB expr up 7.8*, FLuc inh counter 55*, APP 5'UTR act 119 and FLuc act counter 0.4.
`Cc1nnc(NC2=NCCC2)o1` gave PPC-1+TRAIL kill 3, C8 TRAIL sens -6, NF-kB expr up 1.2, FLuc inh counter 0, APP 5'UTR act 7 and FLuc act counter 1.
CN(C)c1ccc(/C=C/C(=O)c2ccccc2O)cc1 was read as PPC-1+TRAIL kill 14, C8 TRAIL sens 14, NF-kB expr up 3.5*, FLuc inh counter 66*, APP 5'UTR act 137* and FLuc act counter 0.3.
Cc1cc(-c2nc3ccccc3[nH]2)ccc1N was read as PPC-1+TRAIL kill 40, C8 TRAIL sens 44, NF-kB expr up 5*, FLuc inh counter 72*, APP 5'UTR act 107 and FLuc act counter 0.3.
`O=C(/C=C/c1cccc(F)c1)OCC(=O)N1CCCc2ccccc21` gave C8 TRAIL sens -9.
`Cc1cccc2[nH]c3c(=O)n(CCN4CCNCC4)cnc3c12` gave PPC-1+TRAIL kill 24, C8 TRAIL sens 25, NF-kB expr up 0.94, FLuc inh counter 3, APP 5'UTR act 2 and FLuc act counter 1.
O=C(Nc1ccc2nc3n(c(=O)c2c1)CCCCC3)c1cc([N+](=O)[O-])ccc1F was read as C8 TRAIL sens 42.
Screening Cc1cc(/C=c2\sc3nc4ccccc4n3c2=O)c(C)n1-c1ccc(C(=O)O)cc1 returned PPC-1+TRAIL kill 5, C8 TRAIL sens 7, NF-kB expr up 0.61, FLuc inh counter -1, APP 5'UTR act 19 and FLuc act counter 1.
For Cc1ccc(C=Nc2ccccc2C#N)s1 the results were PPC-1+TRAIL kill 24, C8 TRAIL sens 0, NF-kB expr up 1.9, FLuc inh counter 76*, APP 5'UTR act 0 and FLuc act counter 0.2.
Screening Cc1ccccc1NC(=S)NNC(=O)c1csc2c1CCC(C)C2 (stereo unspecified) returned PPC-1+TRAIL kill 39, C8 TRAIL sens 17, NF-kB expr up 0.46, FLuc inh counter 60*, APP 5'UTR act 180* and FLuc act counter 0.4.
Screening N#Cc1cccc(C#N)c1NCC1CCCO1 (stereo unspecified) returned C8 TRAIL sens -3.
For COc1ccccc1N1CCN(C2CCCN(C(=O)CC(F)(F)F)C2)CC1 (stereo unspecified) the results were C8 TRAIL sens 6.
`Fc1ccccc1CSc1ccc(-c2ccco2)nn1` gave PPC-1+TRAIL kill 16, C8 TRAIL sens 40, NF-kB expr up 4.9*, FLuc inh counter 78*, APP 5'UTR act 64 and FLuc act counter 0.2.
CC(=O)OC[C@]1(OC(C)=O)C[C@@]23CC[C@H]4[C@@](C)(CCC[C@@]4(C)C(=O)O)[C@@H]2CC[C@@H]1C3 was read as PPC-1+TRAIL kill -8, C8 TRAIL sens 5, NF-kB expr up 1.1, FLuc inh counter -3, APP 5'UTR act 1 and FLuc act counter 1.
`O=C(/C=C/c1ccc(O)cc1)c1ccccc1` gave PPC-1+TRAIL kill 4 and C8 TRAIL sens 12.
Cc1ccc(N=C2NC(=O)/C(=C\c3ccsc3)S2)c(C)c1 was read as PPC-1+TRAIL kill 1, C8 TRAIL sens 18, NF-kB expr up 4.4*, FLuc inh counter 2, APP 5'UTR act -18 and FLuc act counter 1.
